Compound activity deposited in PubChem BioAssay by several laboratories.
PKA-R2B act = activates the human PKA-R2B holoenzyme complex. P22694+P31323. PKA-R2B holoenzyme dissociation, Cy5-IP20 fluorescence polarization; R2B truncated from residue 108, S112A mutant; 0% DMSO only, 100% 113 µM cGMP. activation, % at 11.4 µM. hit rate 0.079% among 340,000. AID 504700;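 active = activation above a cutoff set at the mean over all compounds plus 3 SD, cut at about 18% in these data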;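 also: higher means more holoenzyme dissociation and a rise in polarization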
Target sequence (P31323 whole entry, looked up, other chains not shown, the tested form may be a part): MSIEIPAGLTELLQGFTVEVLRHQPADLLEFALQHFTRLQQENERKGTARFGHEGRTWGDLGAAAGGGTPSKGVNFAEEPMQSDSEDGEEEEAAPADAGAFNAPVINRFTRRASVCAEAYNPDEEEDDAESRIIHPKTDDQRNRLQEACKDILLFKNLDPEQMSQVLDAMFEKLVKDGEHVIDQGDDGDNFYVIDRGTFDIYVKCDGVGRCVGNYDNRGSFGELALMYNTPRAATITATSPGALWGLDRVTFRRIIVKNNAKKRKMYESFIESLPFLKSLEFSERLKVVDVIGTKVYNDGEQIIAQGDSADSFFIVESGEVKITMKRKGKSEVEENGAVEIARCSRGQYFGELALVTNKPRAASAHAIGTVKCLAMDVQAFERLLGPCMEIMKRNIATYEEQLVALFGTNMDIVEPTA
CRFR2-BP antag = antagonists of CRF-binding protein/CRF-R2 receptor complex | HEK293 CRF-R2/CRF-BP, CRF-induced calcium fluorescence | inhibition, % at 11.8 µM | hit rate 0.59% among 350,000;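 active = inhibition of the ligand-induced calcium signal above about 50% at the single tested concentration, limit read from the data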
SIRT5 block = blocks human SIRT5 desuccinylation of peptide. inhibition, % at 15 µM. Purified SirT5, succinyl-peptide AMC, trypsin-coupled fluorescence. Q9NXA8. hit rate 1.1% among 330,000; in the data active = inhibition above about 15%
PKA-R1A act = activates the PKA-R1A holoenzyme complex. PKA-R1A dissociation, Cy5-IP20 fluorescence polarization; scaled: DMSO 0%, 113 µM cGMP 100%. P00514+P68181. activation, % at 11.4 µM. hit rate 0.083% among 340,000;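 active = percent activation above the mean of all tested compounds plus 3 SD, cut at about 19% in these data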;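 also: higher means more PKAc released from R1A so a rise in polarization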
S100A4 MyoIIA = inhibitors of human S100A4 binding to myosin IIA peptide | inhibition, % at 10.7 µM | hit rate 0.14% among 360,000 | AID 652163 | S100A4/TAMRA-MyoIIA peptide fluorescence polarization;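 active = mean inhibition of at least 70% across replicates, with every replicate also reaching that level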
Target sequence (P26447 whole entry, looked up): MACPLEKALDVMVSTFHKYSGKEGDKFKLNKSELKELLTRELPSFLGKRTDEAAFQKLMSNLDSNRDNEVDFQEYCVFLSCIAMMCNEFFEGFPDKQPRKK
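Assay system: human S100A4 monomer with TAMRA-labelled myosin IIA peptide / Buffer or medium: Calcium-containing HEPES buffer, pH 7.2 / Reagent: TAMRA-labelled myosin IIA heavy-chain peptide probe, 5 nM / Compound: one dose per compound / Timing: polarization read 5 min after assay mix addition, stable 5–60 min / Benchmarks: neutral control DMSO, positive control TFP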
* marks the source's active call; other numbers are inactive results; ! = a repeat was not active. Shown are actives, neighbours in structure and some others; about 1.5% of the full set was active somewhere.

`CC1CCN(C(=O)c2[nH]cnc2C(=O)NCc2ccc(CNC(=O)OC(C)(C)C)cc2)CC1` gave PKA-R2B act 0, CRFR2-BP antag 3, SIRT5 block 17*, PKA-R1A act 3 and S100A4 MyoIIA -3.
For C[C@H](CCC(=O)OCc1cn(CC(=O)c2ccc(O)cc2)nn1)C1CC[C@H]2[C@@H]3CC[C@@H]4C[C@H](O)CC[C@]4(C)[C@H]3C[C@H](O)[C@]12C (stereo partly drawn) the results were PKA-R2B act -4, CRFR2-BP antag -7, SIRT5 block 33*, PKA-R1A act -9 and S100A4 MyoIIA 9.
Screening C[C@@H]1CN([C@H](C)CO)C(=O)c2ccccc2-c2ccccc2CO[C@@H]1CN(C)Cc1ccc(Cl)c(Cl)c1 returned SIRT5 block 2 and S100A4 MyoIIA 5.
`C[C@@H]1CN([C@H](C)CO)C(=O)c2cc(-c3cccnc3)cnc2O[C@H]1CN(C)C(=O)Cc1cccnc1` gave SIRT5 block 1 and S100A4 MyoIIA 6.
Screening COc1ccc(CCNc2nc3ccccc3n3cnnc23)cc1OC returned PKA-R2B act -6, CRFR2-BP antag 0, SIRT5 block 6, PKA-R1A act -2 and S100A4 MyoIIA -1.
`O=C(CSc1nnnn1-c1ccccc1)NCCCN1CCCC1=O` gave PKA-R2B act 2, CRFR2-BP antag 57*, SIRT5 block -2, PKA-R1A act 9 and S100A4 MyoIIA -2.
Screening CC(C)Cc1cc(C(=O)NCCCN2CCOCC2)no1 returned PKA-R2B act -9, CRFR2-BP antag -1, SIRT5 block -4, PKA-R1A act -5 and S100A4 MyoIIA 151*.
`Cc1noc(C)c1NC(=O)N[C@@H]1CC[C@H](CCNC(=O)C2CCC2)O[C@H]1CO` gave SIRT5 block 1 and S100A4 MyoIIA 5.
Screening COc1ccc2c3c([nH]c2c1)[C@@H](CO)N(C(=O)c1ccccc1)CC31CN(C(=O)Nc2cccc(F)c2)C1 returned SIRT5 block -2 and S100A4 MyoIIA -6.
Screening Cc1ccc(OCCSc2nc3ccccc3n2CC(=O)O)cc1 returned PKA-R2B act 9, CRFR2-BP antag 15, SIRT5 block 16*, PKA-R1A act -3 and S100A4 MyoIIA -2.
O=C(Nc1cccc(F)c1)N[C@H]1CC[C@@H](CCn2cc(Cc3ccccc3)nn2)O[C@@H]1CO was read as SIRT5 block 3 and S100A4 MyoIIA -5.
Screening C[C@H](CO)N1C[C@H](C)[C@@H](CN(C)C(=O)CC2CC2)Oc2ncc(C#CC(C)(C)O)cc2C1=O returned SIRT5 block -1 and S100A4 MyoIIA 9.
Screening Cc1ccc(S(=O)(=O)N(C)C[C@@H]2Oc3ccc(NC(=O)C4CCCCC4)cc3CC(=O)N([C@@H](C)CO)C[C@@H]2C)cc1 returned SIRT5 block 3 and S100A4 MyoIIA -2.
Cc1ccc(S(=O)(=O)n2cc(-c3ccccc3)c(N)n2)cc1 was read as PKA-R2B act -16, CRFR2-BP antag 5 and PKA-R1A act -6.
`O=C(C[C@@H]1CC[C@H](NC(=O)C2CC2)[C@@H](CO)O1)Nc1ccccc1` gave SIRT5 block 0 and S100A4 MyoIIA 5.
C[C@@H]1CN([C@H](C)CO)S(=O)(=O)c2ccc(-c3ccccc3)cc2O[C@@H]1CN(C)Cc1cccc(F)c1 was read as SIRT5 block 2 and S100A4 MyoIIA 2.
C[C@H](O)C#Cc1ccc2c(c1)O[C@@H](CN(C)Cc1ccc(-c3ccccc3)cc1)[C@H](C)CN([C@@H](C)CO)S2(=O)=O was read as PKA-R2B act -10, CRFR2-BP antag -22, SIRT5 block 17*!, PKA-R1A act -22 and S100A4 MyoIIA 3.
`C[C@@H]1CCCCO[C@H](CN(C)C(=O)Nc2ccccc2)[C@@H](C)CN([C@@H](C)CO)C(=O)c2cc(NC(=O)CCCN(C)C)ccc2O1` gave SIRT5 block -2 and S100A4 MyoIIA 8.
OCCOCCN1CCN(C(=S)Nc2ccccc2)CC1 was read as PKA-R2B act 8, CRFR2-BP antag 70*, SIRT5 block -3, PKA-R1A act -4 and S100A4 MyoIIA 2.
`CO[C@H]1CN(C)C(=O)c2cccc(C#N)c2OC[C@H]2O[C@H](CC[C@H]2OC)CCN(C)C(=O)[C@@H]1C` gave SIRT5 block 1 and S100A4 MyoIIA -12.
`Cc1cc(N2C(=O)C(O)=C(C(=O)c3cc4ccccc4o3)C2c2ccc(Cl)cc2)no1` (stereo not drawn) gave PKA-R2B act 3, CRFR2-BP antag 11, SIRT5 block 13, PKA-R1A act -1 and S100A4 MyoIIA -2.
Screening O=C(C[C@@H]1CC[C@H](NS(=O)(=O)c2ccc(F)cc2)[C@@H](CO)O1)NC1CCCCC1 returned SIRT5 block 0 and S100A4 MyoIIA 21.
For CCOC(=O)c1cc(-c2ccccc2C)nn1Cc1cc(C)no1 the results were PKA-R2B act 2, CRFR2-BP antag 7, PKA-R1A act -3 and S100A4 MyoIIA 0.
CN1CCN(C(=O)C2=C[C@H](C3CCCCC3)C[C@H](OCc3ccc(CO)cc3)O2)CC1 was read as PKA-R2B act -6, CRFR2-BP antag -18, SIRT5 block 30*!, PKA-R1A act -17 and S100A4 MyoIIA -10.
`COc1cc(OC)c2ccc(=O)oc2c1C(CCN1CCCC1)c1ccc2c(c1)OCO2` (stereo not drawn) gave PKA-R2B act -5, CRFR2-BP antag -5, SIRT5 block 10, PKA-R1A act -15 and S100A4 MyoIIA -1.
For CCc1ccccc1NC(=O)Cn1nnc(-c2cccs2)n1 the results were PKA-R2B act -2, CRFR2-BP antag -13 and PKA-R1A act 0.
`C=CCC1=C/C(=C\c2c(N)n3nc(CC(=O)N4CCCC4)sc3nc2=O)C=C(OC)C1=O` gave PKA-R2B act -4, CRFR2-BP antag -106, SIRT5 block 20*, PKA-R1A act -5 and S100A4 MyoIIA -7.
Screening C[C@H]1CN([C@@H](C)CO)S(=O)(=O)c2ccc(-c3cccc(F)c3)cc2O[C@H]1CN(C)S(=O)(=O)c1ccc(F)cc1 returned SIRT5 block 20* and S100A4 MyoIIA -2.
Screening C/C=C/c1ccc2c(c1)O[C@H](CN(C)C(=O)c1ccc(F)cc1)[C@H](C)CN([C@H](C)CO)S2(=O)=O returned SIRT5 block -1 and S100A4 MyoIIA 6.
`CC1=CN2C(=N)/C(=C/c3ccc([N+](=O)[O-])o3)C(=O)N=C2S1` gave PKA-R2B act 4, CRFR2-BP antag -112, SIRT5 block 21*, PKA-R1A act -3 and S100A4 MyoIIA -17.
COc1ccc(/C=N/NC(=O)c2ccco2)cc1Cn1nc(C)c([N+](=O)[O-])c1C was read as PKA-R2B act 2, CRFR2-BP antag 11, PKA-R1A act 8 and S100A4 MyoIIA 10.
